Results as given in article PMC12866962 (Cell host & microbe, 2026).

How the values were obtained:
[1] = test system: ThsA from Escherichia coli; settings: homologous ThsA from Escherichia coli; cited from earlier work
[2] = test system: BaY2 Thoeris system (type II); test: Thoeris protection in liquid media; type: cell-based; settings: for Inhibition of BaY2 Thoeris (phage-induced host population lysis), in words: B. subtilis expressing BaY2 Thoeris, phage SPO1, liquid culture
[3] = test system: BaY2 Thoeris system (type II); test: Phage reproduction of SPO1; type: cell-based; settings: PFUs 15 hours post-infection; 1 mM of compound 1, 333 µM of IP6C, 1 mM of compound 5
Method in brief: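 B. subtilis overnight culture diluted 1:100 in LB; 180 µL added to wells with 2 µL compound stock (DMSO or water). Preincubated 30 min at 30 °C, then ~10,000 PFU SPO1 added; grown at 30 °C, 208 rpm, OD600 every 30 min. After 15 h, cleared supernatant (16,000 g, 10 min) titred by 5 µL drops of 1:10 dilutions on undefended B. subtilis soft-agar lawns.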

BaY2ThsB [4] = target: T1, BaY2ThsB (Bacillus amyloliquefaciens, UniProt I2C644); type: cell-based; settings: for His-ADPR production by ThsB: 500 µM of compound, SPO1-infected B. subtilis Pspank-BaY2ThsB, LC-HRMS
T1 sequence (I2C644 whole entry): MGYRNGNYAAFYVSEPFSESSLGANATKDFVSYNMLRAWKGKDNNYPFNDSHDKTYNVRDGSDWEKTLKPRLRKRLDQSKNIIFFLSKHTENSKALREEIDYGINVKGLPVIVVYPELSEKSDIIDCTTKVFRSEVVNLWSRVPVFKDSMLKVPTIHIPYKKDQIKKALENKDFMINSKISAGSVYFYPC

[5] = test system: ThsB (BaY2ThsB or ArThsB); test: Thermal shift assay; type: binding; settings: 5 µM protein, 1 mM compound, in the presence of NAD+
Method in brief: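 BaY2ThsB or ArThsB was mixed with test compound or buffer in 10 mM HEPES pH 7.5, 150 mM NaCl, 5 mM MgCl2 with NAD+.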

BaY2ThsA^Macro [6] = target: T2, BaY2ThsA^Macro (Bacillus amyloliquefaciens, UniProt I2C645); test: IP6C-ADPR and His-ADPR pull-down with BaY2ThsA^Macro; type: binding, Bacillus amyloliquefaciens Y2
T2 sequence (I2C645 83-297): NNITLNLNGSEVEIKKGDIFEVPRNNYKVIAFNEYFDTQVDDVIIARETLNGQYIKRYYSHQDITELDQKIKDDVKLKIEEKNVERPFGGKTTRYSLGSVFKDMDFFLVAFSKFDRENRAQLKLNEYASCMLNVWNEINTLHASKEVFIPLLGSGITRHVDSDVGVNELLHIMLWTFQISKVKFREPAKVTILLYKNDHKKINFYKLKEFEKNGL

[7] = test system: P. aeruginosa MRSN11538 Thoeris system cloned into P. aeruginosa PAO1; test: Thoeris protection in liquid media, P. aeruginosa PAO1:Thoeris + Lit1; type: cell-based; settings: Pseudomonas aeruginosa, PAO1, read-out: IC50 (inhibition of type II Thoeris in P. aeruginosa PAO1:Thoeris)
[8] = test system: P. aeruginosa MRSN11538 Thoeris system cloned into P. aeruginosa PAO1; test: Phage reproduction of Lit1 on P. aeruginosa PAO1:Thoeris II; type: cell-based, Pseudomonas aeruginosa; settings: PFUs 15 hours post-infection; 1 mM of IP6C, 8.2 mM of nicotinamide
Method in brief: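 Overnight P. aeruginosa diluted 1:100 into LB + 10 mM MgSO4. 180 µL went into wells holding 2 µL test compound stock in DMSO or water. After 30 min at 37 °C, ~10,000 PFU Lit1 was added and OD600 read every 30 min at 37 °C. At 15 h, supernatant (16,000 g, 10 min) was titred by drop plaque assay on undefended P. aeruginosa.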

[9] = test system: E. faecalis DS16 Thoeris system cloned into E. faecalis OG1RF; test: Thoeris protection in liquid media, E. faecalis OG1RF:Thoeris + NPV1; type: cell-based; settings: Enterococcus faecalis, read-out: IC50 (inhibition of type II Thoeris in E. faecalis OG1RF:Thoeris)
[10] = test system: E. faecalis DS16 Thoeris system cloned into E. faecalis OG1RF; test: Phage reproduction of NPV1 on E. faecalis OG1RF:Thoeris; type: cell-based, Enterococcus faecalis; settings: PFUs 15 hours post-infection; 10 mM of IP6C, 8.2 mM of nicotinamide
Method in brief: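 Overnight E. faecalis was diluted 1:1000 into THB + 10 mM MgSO4 and added to compound-containing wells. After 1 h at 37 °C, ~1,000 PFUs NPV1 were added, with OD600 read every 30 min. At 15 h, culture was spun at 16,000 g for 10 min. Supernatant PFUs were titred by small-drop plaque assay on defenceless E. faecalis and compared with input PFUs. Mean ± SEM, three biological replicates.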

[11] = test system: Thoeris system in the P. aeruginosa MRSN11538 clinical isolate; type: cell-based; settings: Pseudomonas aeruginosa, read-out: IC50 (sensitization of P. aeruginosa MRSN11538 WT to Lit1)
Method in brief: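 Liquid lysis assay. Host overnight culture diluted 1:100 into LB + 10 mM MgSO4; 180 µL added per well over 2 µL test compound stock (DMSO or water); 30 min at 37 °C before ~10,000 PFU Lit1. OD600 recorded every 30 min at 37 °C. Thoeris strength derived from integrated area under the lysis curve, normalized to no-compound and no-defense controls.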

[12] = test system: Thoeris system in the P. aeruginosa MRSN11538 clinical isolate; test: Phage reproduction of Lit1 on P. aeruginosa MRSN11538; type: cell-based, Pseudomonas aeruginosa; settings: PFUs 20 hours post-infection; 1 mM of IP6C, 8.2 mM of nicotinamide
[13] = test system: P. aeruginosa PAO1:Thoeris; test: Preliminary phage therapy model in mice infected with PAO1:Thoeris; type: in vivo, BALB/c mice; settings: PAO1:Thoeris i.p. infection, IP6C only
[14] = Toxicity test of compounds in mice; type: in vivo
[15] = test system: human cell lines (hTERT RPE-1, HDFn); test: Human cell viability assay; type: cell-based; settings: 72 hours, Cell Titer Glo 2.0
Method in brief: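 hTERT RPE-1 and neonatal dermal fibroblasts were kept in DMEM with 10% FBS, penicillin/streptomycin, 37 °C, 5% CO2, and tested mycoplasma-negative. Cells were seeded at 2,000/well. After 24 h, medium was replaced with 0.1% DMSO vehicle or test compound (stock 1 M in DMSO), six replicate wells per dose. Luminescence was read after 72 h and expressed as percent viability relative to vehicle.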

[16] = test system: Staphylococcus aureus USA300; test: Polymicrobial model culture, S. aureus CFUs; type: cell-based; settings: 300 µM IP6C, 8.5 hours
[17] = test system: Streptococcus sanguinis SK36; test: Polymicrobial model culture, S. sanguinis CFUs; type: cell-based; settings: 300 µM IP6C, 8.5 hours
Method in brief: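 S. aureus USA300, S. sanguinis SK36 and P. aeruginosa PAO1:Thoeris II overnights were mixed 1:1:1, then diluted 1:100 into TSB + 0.5% yeast extract + 10 mM MgSO4. Wells received DMSO or test compound, plus Lit1 (MOI 0.0001) or LB. Incubation was 8.5 h at 37 °C, 5% CO2. CFUs were counted before and after by PBS serial dilution on Streptococcus Selective Agar at 37 °C, 5% CO2. Three replicates.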

[18] = Quantification of IP6C in polymicrobial model culture; type: physicochemical; settings: after 24 hours in polymicrobial co-culture with phage, LC-MS/MS
Method in brief: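 In the three phage-plus-compound polymicrobial cultures, 1 µL was sampled at start and at 24 h and quenched in 1 mL 90% acetonitrile. Analysis used a HILIC column with 20 mM ammonium acetate pH 9.2 containing medronic acid versus acetonitrile, gradient at 0.4 mL/min. MRM monitored 162.1→117 (quantifier) and 162.1→78.1 (qualifier), quantified against a pure-standard calibration curve.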

BaY2ThsB [19] = target: T1, BaY2ThsB; test: IP6C-ADPR pull-down with BaY2ThsB; type: binding, Bacillus amyloliquefaciens Y2; settings: protein purified from E. coli cells grown with 1.25 mM IP6C
Method in brief: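 E. coli TOP10 co-expressing DelTM-ThsA-TwinStrep and ThsB-His12 from one pBAD operon was induced at OD600 0.6 with 0.2% L-arabinose, with or without test compound, then grown overnight at 16 °C. ThsB was captured on His-tag magnetic beads, heat-denatured 5 min at 98 °C and centrifuged. Supernatant was analysed by LC-MS (extracted ion chromatogram of conjugate).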

BaY2ThsA^Macro [20] = target: T2, BaY2ThsA^Macro; test: Saturation transfer difference; type: binding, Bacillus amyloliquefaciens Y2; settings: 10 µM BaY2ThsA^Macro, 1 mM IP6C-ADPR, competed with 1 mM ADPR
EcThsA^Macro = test: ITC experiment; type: binding, Escherichia coli

**Q.** For Nc1ncnc2c1ncn2[C@@H]1O[C@H](COP(=O)(O)OP(=O)(O)OC[C@H]2OC(O)[C@H](O)[C@@H]2O)[C@@H](O)[C@H]1O (some centres unmarked) [ADPR], which Kd [1] is on record?
**A.** 4.6 ± 0.5 µM

**Q.** With c1ccn2ccnc2c1 [Compound 26, imidazo[1,2-a]pyridine] as the compound, how does the “Inhibition of BaY2 Thoeris (phage-induced host population lysis), in words” value [2] read?
**A.** weak potency

**Q.** What does the source list for NC(=O)c1ccc2nccn2c1 [IP6C, imidazo[1,2-a]pyridine-6-carboxamide]?
**A.** IC50 ([2]; Bacillus amyloliquefaciens, read-out: IC50 (inhibition of BaY2 Thoeris)): 10 µM; Phage reproduction of SPO1 on B. subtilis expressing BaY2 Thoeris [3]: promoted the reproduction of SPO1; Intracellular NAD+ level (BaY2ThsB [4]; 500 µM of IP6C, after SPO1 infection): unchanged; His-ADPR production by ThsB (BaY2ThsB [4]): abolished His-ADPR production; Binding to ThsB (melting temperature shift) [5]: no significant binding; Amount of His-ADPR bound to BaY2ThsA^Macro (BaY2ThsA^Macro [6]; E. coli co-expressing BaY2ThsA^Macro and BaY2ThsB grown with 1.25 mM IP6C): dramatically decreased; IC50 [7]: 19 µM; Phage propagation of Lit1 on P. aeruginosa PAO1:Thoeris II [8]: allowed P. aeruginosa phages to propagate; IC50 [9]: 8200 µM; Phage proliferation of NPV1 on E. faecalis OG1RF:Thoeris [10]: fully rescued phage proliferation; IC50 [11]: 116 µM; Phage propagation of Lit1 on P. aeruginosa MRSN11538 WT [12]: allowed Lit1 phages to successfully propagate; Survival of mice treated with compound only (no phage) [13]: all mice died within one day; Toxicity to mice ([14]; i.p., 50 μL of 20 mg/mL, observed 7 days): not toxic; Food intake and body weight of mice ([14]; mice treated with IP6C): initially eat less and lose weight; Toxicity to human cell lines [15]: not toxic; S. aureus CFUs in polymicrobial mixture [16]: unaffected; S. sanguinis CFUs in polymicrobial mixture [17]: unaffected; Temporal stability: IP6C levels in co-culture [18]: no measurable decrease

**Q.** Which “Intracellular concentration of IP6C-ADPR” value (BaY2ThsB [4]; IPTG-inducible BaY2ThsB expression system, cells grown with IP6C, approximated with IP6C-ADPR standard) does the source give for NC(=O)c1ccc2n(cc[n+]2[C@@H]2O[C@H](COP(=O)(O)OP(=O)(O)OC[C@H]3O[C@@H](n4cnc5c(N)ncnc54)[C@H](O)[C@@H]3O)[C@@H](O)[C@H]2O)c1 [IP6C-ADPR] here?
**A.** around 700 nM

**Q.** What about the “Co-purification of IP6C-ADPR with BaY2ThsB” value (BaY2ThsB [19]) of the same compound?
**A.** did not co-purify with BaY2ThsB

**Q.** And the “IP6C-ADPR detected in purified BaY2ThsA^Macro” value (BaY2ThsA^Macro [6]; protein co-expressed with BaY2ThsB in E. coli grown with 1.25 mM IP6C)?
**A.** no IP6C-ADPR was detected

**Q.** What about the “Binding to BaY2ThsA^Macro by STD NMR” value (BaY2ThsA^Macro [20]) of the same compound?
**A.** binds poorly

**Q.** What about the “Binding to EcThsA^Macro by ITC” value (EcThsA^Macro) of the same compound?
**A.** did not reveal any interpretable binding

**Q.** With N[C@@H](Cc1c[nH]cn1)C(=O)O [histidine, reference compound] as the compound, how does the “Binding to ThsB (melting temperature shift)” value [5] read?
**A.** no significant binding

**Q.** With NC(=O)c1cccnc1 [nicotinamide] as the compound, how does the “Inhibition of BaY2 Thoeris (phage-induced host population lysis), in words” value ([2]; listed as 9) read?
**A.** fully inhibited the Thoeris defense

**Q.** And the “His-ADPR production by ThsB” value (BaY2ThsB [4])?
**A.** inhibited His-ADPR production

**Q.** And the IC50 [7]?
**A.** 185 µM

**Q.** And the “Phage propagation of Lit1 on P. aeruginosa PAO1:Thoeris II” value [8]?
**A.** allowed P. aeruginosa phages to propagate

**Q.** And the IC50 [9]?
**A.** 1500 µM

**Q.** What about the “Phage proliferation of NPV1 on E. faecalis OG1RF:Thoeris” value [10] of the same compound?
**A.** fully rescued phage proliferation

**Q.** What about the IC50 [11] of the same compound?
**A.** 838 µM

**Q.** And the “Phage propagation of Lit1 on P. aeruginosa MRSN11538 WT” value [12]?
**A.** allowed Lit1 phages to successfully propagate
